This is an account of results in article PMC11718131 (Communications Biology, 2025).

Molecules are shown by their SMILES. Peptide text beside a SMILES is read from it. * marks the point of attachment. Cbz = O=C(OCc1ccccc1)*

Data set [1] concerns proteasome; GFP-CA2-DRD fusion in Jurkat cells. Put plainly: Proteasome inhibition assay. The format is cell-based, human. As to conditions: 10 µM MG132, 4 h without ACZ after 24 h ACZ; versus vehicle. The gist of the method:
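Cells then washed with fresh media and split in two: one arm […] 10 µM MG132 for 4 h. GFP expression read by flow cytometry.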

The subject of the next data set is wildtype (WT) CA2. To be noted: in words; cited from earlier work.
For data set [2] the following is noted: cited from earlier work.
The conditions of data set [3]: Huntington's disease; cited from earlier work.

With `CC(C)C[C@@H](C=O)NC(=O)[C@H](CC(C)C)NC(=O)[C@H](CC(C)C)NC(=O)OCc1ccccc1` [MG132] (Cbz-Leu-Leu-Leu-aldehyde), the “decrease in GFP levels after ACZ withdrawal” value in data set [1] was “smaller decrease in GFP levels”. Take `CC(=O)Nc1nnc(S(N)(=O)=O)s1` [ACZ, acetazolamide]: the “affinity to CA2” value in the data set on wildtype (WT) CA2 is on record as “low nanomolar affinity”. Besides, the “total in vivo exposure levels” value in data set [2] (FDA-approved and clinically used doses) was ~ 100 µM. Besides, the “total concentrations in plasma and other tissues” value in data set [2] (approved doses, in words) is recorded as “micromolar range”. With `CC1(C)CC(Oc2ccc(-c3ccc(-c4cn[nH]c4)cc3O)nn2)CC(C)(C)N1` [branaplam], in data set [3], the “clinical trial outcome” value is recorded as “halted because of drug-related side effects”.
